# Test results published in the M2OR odorant receptor database.
# Biological target: T1, OR10J5 (Homo sapiens) (UniProt Q8NHC4)
# T1 sequence (whole entry): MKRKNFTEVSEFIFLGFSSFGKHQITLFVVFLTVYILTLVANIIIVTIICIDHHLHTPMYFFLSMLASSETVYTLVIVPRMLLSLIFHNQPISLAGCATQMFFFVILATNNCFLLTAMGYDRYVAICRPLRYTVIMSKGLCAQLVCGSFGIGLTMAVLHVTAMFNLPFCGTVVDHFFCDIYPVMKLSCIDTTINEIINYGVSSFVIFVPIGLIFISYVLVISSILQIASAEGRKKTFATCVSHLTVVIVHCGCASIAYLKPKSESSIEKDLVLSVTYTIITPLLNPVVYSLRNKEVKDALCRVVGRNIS
# Details: stereoisomer not certain
# Procedure, shortened: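 Transient luciferase assays in mammalian cell lines were common, though methods varied by source. The values come from published papers and their supplementary material, with extra details from the original authors when needed. Responsive refers to a measured signal the original authors judged statistically different from baseline, and non-responsive (inactive) to the remainder.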
# 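Further: active if original authors judged signal statistically different from baseline.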
row,Compound,odorant receptor agonist call
1,CC(=O)OCc1ccccc1,inactive
2,CCCCCC=O,inactive
3,CCCCC(=O)O,inactive
4,CCCCCCCCCO,inactive
